Compound activity deposited in PubChem by several laboratories.
In the library only some 5.4% were active in any assay of this set; here they are far more common.
Rev-RRE block: inhibitors of HIV-1 Rev-RRE RNA interaction | inhibition, % at 8 µM | Rev peptide-RRE RNA binding, FRET | AID 704 | 97,000 tested, 0.79% active | P05866;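 active = inhibition above the screen-wide mean plus 3 SD, cut at about 35% in these data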;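 note: 0% = median DMSO wells and 100% = median Neomycin B control wells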
Target sequence (P05866 whole entry, looked up): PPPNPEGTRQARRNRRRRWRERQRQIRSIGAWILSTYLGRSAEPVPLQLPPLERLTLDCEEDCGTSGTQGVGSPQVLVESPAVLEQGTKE
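Test system: Cy5-tagged RRE RNA duplex with fluorescein-tagged Rev peptide; Probe or stimulus: labelled Rev peptide; Schedule: 5 min preincubation and 15 min binding, 25 °C; Signal: FRET fluorescence readout; Evaluation: % inhibition from 671/540 nm acceptor-to-donor ratio, scaled between controls; Control set: DMSO and neomycin B.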
EphB4 antag: antagonists of human EphB4-ephrin-B2 interaction; P54760; EphB4 LBD / TNYL-RAW-Alexa532 peptide, fluorescence polarization; inhibition, % at 7 µM; 97,000 tested, 0.15% active;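 active = inhibition above the screen-wide mean inhibition plus 3 SD, cut at about 15% in these data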;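 note: 0% = DMSO wells and 100% = excess unlabeled TNYL-RAW peptide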
Cav32 inh: inhibitors of human Cav3.2 T-type calcium channel | O95180 | Cav3.2-expressing cells, Fluo-4 calcium fluorescence FDSS; active compounds read low | B-score at 10 µM | 100,000 tested, 4% active | AID 449739;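 active = single-dose well whose peak fluorescence ratio is a statistical outlier from its plate by either plate-standardised score or position-corrected B-score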
DAT uptake mod: changed human dopamine transporter uptake under cocaine IC80 | Q01959 | 110,000 tested, 1.3% active | LLC-PK1 hDAT cells, [14C]-dopamine uptake with cocaine IC80; actives deviate in either direction | B-score at 10 µM;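 active = Z score or B-score, a plate-position-corrected score, falls beyond the plate's 99.7% confidence bounds, in either direction; inactive = both scores lie inside the 99.7% bounds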;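 note: scored against the spread of the other compound wells on the same plate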
Active calls of the source: *; / = no result shown; [ ] = another dose, or the depositor's remark.

SMILES	Rev-RRE block	EphB4 antag	Cav32 inh	DAT uptake mod
O=C(c1ccco1)N(CC1CCCO1)c1nc(-c2ccccc2)cs1 (stereo unspecified)	14	-7	-3.1*	-0.051
O=CN/C=C/c1cc(O)ccc1O	/	/	0.66	-0.56
COc1ccc2c(c1)C(=O)/C(=C/C=C/c1ccccc1)CC2	11	4	-4.7*	-0.33
COC(=O)C1=C(C)N=C2SC(C)C(=O)N2C1/C=C/c1ccccc1OC (stereo unspecified)	12	0	-7.4*	-0.052
CN1CCN(c2ccccc2NC(=O)c2ccc(-c3ccccc3)cc2)CC1	8	0	0.6	4.9*
O=C(Cc1ccccc1F)Nc1nc(-c2cccs2)cs1	1	-8	-9.6*	3.4*
COc1ccc(C(c2nnnn2C2CCCC2)N2CCc3ccccc3C2)cc1OC (stereo unspecified)	0	-13	-4*	0.66
Cc1oc2ccc(O)c(CN3CCOCC3)c2c1C(=O)c1ccc(Cl)cc1	6	-1	-4.4*	0.88
Cc1cc(N2C(=O)C3CC=CC(C)C3C2=O)no1 (stereo unspecified)	8	7	0.3	-9.4*
CCc1ccccc1NC(=O)CSc1nc(-c2ccccc2)nn1C(=O)c1cccc([N+](=O)[O-])c1	5	-1	-0.96	5.4*
COCCn1cnc2c1c(=O)n(CC(=O)Nc1cc(C)on1)c(=O)n2Cc1ccccc1	5	4	0.2	-0.36
Cc1cccc(N2CCN(C(c3ccccc3)c3nnnn3C(C)(C)C)CC2)c1C (stereo unspecified)	1	11	/	/
O=C1Nc2cc(Cl)c(Cl)cc2N(O)N1c1ccc(Cl)c(Cl)c1	0	0	-1.6	0.013
O=C(CSc1nnc(COc2ccccc2)n1-c1ccccc1)c1ccccc1	-4	-8	-6.1*	1
Cn1cccc1-c1nc2ccccc2n1Cc1ccccc1	6	-5	-4.7*	0.42
CCOCCN1CCN(c2c(C)c(C)nc3cc(-c4cc(OC)cc(OC)c4)nn23)CC1	0	-2	-1.2	2.5*
Cc1ccc(Cl)cc1N1CCN(C(c2ccc(C#N)cc2)c2nnnn2C2CCCC2)CC1 (stereo unspecified)	4	-1	-2.6	-0.44
NC(=O)C1=NOC(CNc2ncc(C(F)(F)F)cc2Cl)C1 (stereo unspecified)	8	-2	0.047	0.12
CCOC(=O)COc1c(OC)cc(Cl)cc1C1NC(=O)NC(C)=C1C(C)=O (stereo unspecified)	-1	5	0.079	-0.1
COc1ccc(-n2c(Cc3cccn3C)nnc2SCC(=O)Nc2ccc(F)cc2)cc1	/	/	-8.6*	1.2
N#Cc1c(NC(=O)CCN2C(=O)c3ccccc3C2=O)oc(-c2ccccc2)c1-c1ccccc1	6	3	-7.2*	-0.57
COc1ccc2nc(C3CCCCC3)c3c(c2c1)CCC3	/	/	0.48	-1.1
CC(C)OC(=O)CSc1nnc(SCc2cccc3ccccc23)s1	23	8	-1.3	-0.26
COc1cccc(Nc2ncnc3ccccc23)c1	5	-4	-0.0053	-0.18
CN(C1CCCCC1)S(=O)(=O)c1ccc(NC(=S)NC(=O)c2cccs2)cc1	1	1	-5.7*	0.21
SMILES	Rev-RRE block	EphB4 antag	Cav32 inh	DAT uptake mod
Cc1cc2n(n1)C(c1ccc3c(c1)OCO3)Nc1c(C)cccc1-2 (stereo unspecified)	7	4	-3.3	3.5*
CCOc1ccc(OCC)c(NC(=O)CN2CCC(NC(=O)c3cccc(F)c3)CC2)c1	/	/	-0.4	3.3*
CCC(C)c1nc2ccsc2c(N2CCOC2=O)c1-c1ccccc1 (stereo unspecified)	/	/	-1.5	-0.69
CCOC(=O)Cc1csc(NC(=O)CSc2nnnn2-c2ccc(CC)cc2)n1	6	0	-5.4*	-0.52
O=C(COC(=O)c1ccc(Br)o1)Nc1ccc(S(=O)(=O)N2CCCC2)cc1	4	5	-1.9	0.73
CCc1ccc(S(=O)(=O)NCc2csc(-c3ccccc3)n2)s1	20	-3	-3.2*	-0.2
CC1CC(C)CN(C(=O)CSc2nc(Cc3cccs3)nc3ccccc23)C1 (stereo unspecified)	1	6	-3.6	0.65
CCCn1c(CNc2ccc(Br)cc2)nc2ccccc21	22	4	-5.3*	-0.016
C#Cc1ccc2c(c1)COc1c3ccccc3nn1-2	/	/	-0.052	0.19
Cc1onc(-c2ccccc2)c1-c1n[nH]c(=S)n1-c1ccccc1	0	5	1	-0.03
O=[n+]1c2c(n([O-])c3cc(F)c(N4CCCC4)cc31)CCC2	66*[fluorescence artefact?]	6	/	-0.23
C/C(=N\NC(=O)CN1CCOCC1)C(C)(C)C	6	10	0.68	-0.85
COc1ccc(N=Cc2sc(O)c3ccccc23)cc1	129*[fluorescence artefact?]	-6	-2.1	-0.4
COc1ccc(N2CCN(C(=O)CSc3nnc(-c4cccnc4)n3-c3ccc(F)cc3)CC2)cc1	2	5	1.4	0.87
COc1cc(OC)cc(-c2nnc(SCC(=O)Nc3cc(C)on3)o2)c1	2	-2	/	/
COc1ccc(N2CCN(C(=O)COc3ccc(Cl)cc3Cl)CC2)cc1	4	5	/	1.4
Cc1nn(CC(O)COc2ccc3c(c2)CCC3)c(C)c1Br (stereo unspecified)	7	5	-1.5	-0.41
COc1ccc(O)c(-c2cc(-c3cccs3)[nH]n2)c1	2	-8	-1.1	0.42
CCOC(=O)c1sc2nc(CC(=O)OC)nc(NCc3ccco3)c2c1C	39*	-2	-0.62	1.3
COc1cc(NC(=O)CSc2nc3ccccc3cc2Cc2ccccc2)cc(OC)c1	17	-2	-3	1
COc1ccc(Cl)cc1S(=O)(=O)Oc1ccc(NC(C)=O)cc1	9	3	-0.22	-0.69
CC(C)C(=O)NS(=O)(=O)c1ccc(N)cc1	2	-13	0.015	-1.1
CCc1ccc(/C=N/NC(=O)c2cc(-c3ccccc3OC)nc3ccccc23)s1	-2	-3	-1.4	-0.18
O=C(CC1CCCC1)Nc1ccc2c(c1)CCC2	1	-5	0.36	0.5
Cc1nn(Cc2ccc(Cl)cc2Cl)c(C)c1NC(=O)c1nn(C)cc1Cl	3	-4	0.1	2.7
COc1ccc(OC)c(NC(=O)C2=C(C)Nc3ncnn3C2c2cccs2)c1 (stereo unspecified)	/	/	0.44	0.58
CC(=O)c1ccccc1OCC(O)CN1CCN(C(c2ccccc2)c2ccccc2)CC1 (stereo unspecified)	2	-4	-7.1*	1.5
Cc1ccccc1C(=O)NNC1=NCCC1	1	-3	0.21	-0.011
C=CCN(CC=C)C(=S)NC(=O)c1ccc(-c2ccccc2)cc1	-6	7	-4.4*	0.2
